Measurements from ChEMBL document CHEMBL1156524, “Profiling the enzymatic properties and inhibition of human complement factor B” (J Biol Chem, 2007).
Active and inactive are the calls of the source. The calls are words filed in the database; no cut-off is given here. Residues, ends and D or L forms follow the SMILES beside them.

Assays:
Homo sapiens [1] = organism: Homo sapiens; experiment: Inhibition of human C3bBb convertase assessed as C3 cleavage at 1 mM after 30 mins by 7% gel analysis
Outline: (§1)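 Native C3 convertase formed in situ: C3 (10 µg), human factor B (0.5 µg) and factor D (0.05 µg) incubated 30 min at 37 °C in 32 µL PBS pH 7.4 with 1 mM MgCl2 and 154 mM NaCl, plus buffer or inhibitor (0.25–1.0 mM). Cleavage of C3 to C3a read by SDS-PAGE, 2.5 µg C3/well on 7% gel and 5 µg C3/well on 12% gel.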

Homo sapiens [2] = organism: Homo sapiens; experiment: Inhibition of human C3bBb convertase assessed as C3 cleavage at 1 mM after 30 mins by 12% gel analysis; outline: as §1
Homo sapiens [3] = organism: Homo sapiens; experiment: Inhibition of human C3bBb convertase assessed as C3 cleavage after 30 mins by 7% gel analysis
Outline: (§2)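 Native convertase assembled in situ: C3 10 µg, factor B 0.5 µg and factor D 0.05 µg, 30 min at 37 °C in PBS pH 7.4 with 1 mM MgCl2 and 154 mM NaCl. Inhibitor at 0.25, 0.5 and 1.0 mM; leupeptin and PMSF at 1.0 mM as controls. C3 to C3a cleavage read on 7% or 12% gels.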

[4] = Inhibition of trypsin mediated cleavage of AcSHLGLAR-pNA
Outline: (§3)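 Ac-SHLGLAR-pNA at 0.5 mM final in 10 mM Hepes, 10 mM Tris, 150 mM NaCl, 0.1% PEG, pH 7.4; 150 µL wells; read at 405 nm, 37 °C. Trypsin at 133 nM final, inhibitor at eleven 2-fold dilutions from 26.6 µM, in triplicate. Thrombin at 0.5 U per well, inhibitor at eleven 2-fold dilutions from 666 µM, in duplicate.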

Complement factor B [5] = molecular target: T1, Complement factor B (Homo sapiens, UniProt P00751); experiment: Inhibition of human complement factor B at 100 uM
Outline: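 Competition format: 50 nM factor B with 100 µM inhibitor and Ac-SHLGLAR-pNA at 0.5, 2.5, 5 or 10 mM, in 100 mM glycine-HCl pH 9.5 at 37 °C. Absorbance increase followed at 405 nm.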

Complement factor B [6] = molecular target: T1, Complement factor B; experiment: Inhibition of human C3 convertase assessed as C3a formation after 30 mins by 12% gel analysis
Outline: (§4)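 Convertase (CVF.Bb) preformed from cobra venom factor 12 µg, factor B 8 µg and factor D 0.2 µg in PBS pH 7.4 with 1 mM MgCl2, 1 h at 37 °C, then diluted with PBS containing 20 mM EDTA. C3 10 µg plus convertase incubated 30 min at 37 °C in PBS pH 7.4 with buffer or inhibitor at 0.01–0.5 mM. C3a formation read on gels loaded with 2.5 µg C3/well (7%) or 5.0 µg (12%).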

Complement factor B [7] = molecular target: T1, Complement factor B; experiment: Inhibition of human C3 convertase assessed as C3a formation after 30 mins by 7% gel analysis; outline: as §4
Homo sapiens [8] = organism: Homo sapiens; experiment: Inhibition of human C3bBb convertase assessed as C3 cleavage after 30 mins by 12% gel analysis; outline: as §2
Complement factor B [9] = molecular target: T1, Complement factor B; experiment: Inhibition of human complement factor B assessed as cleavage of C3 convertase to C3b at pH 10.2
Outline: (§5)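 Purified factor B 4 µg with C3 10 µg, 3 h at 37 °C in 100 mM glycine-HCl pH 10.2 with 154 mM NaCl. Buffer or inhibitor at 0.01, 0.1, 0.25 or 0.5 mM. C3 cleavage products resolved on 7% and 12% gels.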

[10] = Inhibition of thrombin mediated cleavage of AcSHLGLAR-pNA; outline: as §3
Complement factor B [11] = molecular target: T1, Complement factor B; experiment: Inhibition of human complement factor B
Outline: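 Chromogenic assay: 50 nM factor B, 0.5 mM Ac-SHLGLAR-pNA, 100 mM glycine-HCl pH 9.5, 37 °C. Eleven inhibitor concentrations from 1 µM to 1 mM. pNA release monitored at 405 nm; buffer alone as positive control.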

Complement factor B [12] = molecular target: T1, Complement factor B; experiment: Inhibition of human complement factor B assessed as […] at pH 10.2; outline: as §5

T1 sequence (P00751 whole entry): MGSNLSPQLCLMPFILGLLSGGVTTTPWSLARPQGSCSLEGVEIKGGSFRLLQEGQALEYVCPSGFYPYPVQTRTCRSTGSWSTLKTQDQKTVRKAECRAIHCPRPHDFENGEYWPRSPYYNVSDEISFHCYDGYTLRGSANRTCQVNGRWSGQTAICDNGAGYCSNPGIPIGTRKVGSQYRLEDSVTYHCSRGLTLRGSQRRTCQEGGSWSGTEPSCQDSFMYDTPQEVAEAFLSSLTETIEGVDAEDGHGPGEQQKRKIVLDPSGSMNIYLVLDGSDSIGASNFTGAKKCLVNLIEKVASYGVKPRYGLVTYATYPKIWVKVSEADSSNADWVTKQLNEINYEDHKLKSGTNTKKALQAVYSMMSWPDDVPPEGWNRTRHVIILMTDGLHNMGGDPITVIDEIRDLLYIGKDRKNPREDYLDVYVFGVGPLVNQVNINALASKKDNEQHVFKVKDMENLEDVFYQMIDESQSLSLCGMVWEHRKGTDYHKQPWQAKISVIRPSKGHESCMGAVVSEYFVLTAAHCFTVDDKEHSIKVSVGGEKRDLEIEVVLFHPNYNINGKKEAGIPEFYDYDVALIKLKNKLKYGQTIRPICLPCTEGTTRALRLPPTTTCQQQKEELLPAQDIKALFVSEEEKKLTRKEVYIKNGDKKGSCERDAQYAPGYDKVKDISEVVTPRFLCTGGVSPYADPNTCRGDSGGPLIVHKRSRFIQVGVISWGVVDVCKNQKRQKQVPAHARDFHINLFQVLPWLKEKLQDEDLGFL

O=S(=O)(F)Cc1ccccc1
Activity (Homo sapiens [1]): inactive
Activity (Homo sapiens [2]): inactive

CC(=O)N[C@@H](CO)C(=O)N[C@@H](Cc1cnc[nH]1)C(=O)N[C@@H](CC(C)C)C(=O)NCC(=O)N[C@@H](CC(C)C)C(=O)N[C@@H](C)C(=O)N[C@H](C=O)CCCNC(=N)N (Ac-SHLGLAR-aldehyde)
Activity (Homo sapiens [3]): Dose-dependent effect
IC50 [4]: 716 µM
Activity (Complement factor B [5]): Dose-dependent effect
Activity (Complement factor B [6]): Dose-dependent effect
Activity (Complement factor B [7]): Dose-dependent effect
Activity (Homo sapiens [8]): Dose-dependent effect
Activity (Complement factor B [9]): Active
IC50 [10]: 24 µM
IC50 (Complement factor B [11]): 19 µM
Activity (Complement factor B [12]): Dose-dependent effect

CC(=O)N[C@@H](CC(C)C)C(=O)N[C@@H](CC(C)C)C(=O)N[C@H](C=O)CCCNC(=N)N
Activity (Homo sapiens [1]): inactive
Activity (Homo sapiens [2]): inactive
